Where “and” joins values, the source holds several entries; their conditions need not be identical. Equal values may be shown once.
Test: Apparent acid dissociation constant (pK) was determined
Type: ADME
Settings: for pKa: read-out: pK
Procedure, shortened: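 Analogue bound to apo-aspartate aminotransferase (complex formed at pH 8.3) was titrated toward lower pH by adding 2 M acetate buffer, pH 5.4. Absorption spectra were followed for the shift of the bound-coenzyme band to 420 nm, and the pK was estimated from the pH dependence of that spectral change.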

Row | Compound | pK | pKa
1 | Cc1ncc(COP(=O)(O)O)c(C=O)c1O [PYRIDOXAL PHOSPHATE ANHYDROUS] | 3.62 and 6.1 and 8.33 | –
2 | CCOP(=O)(Cc1cnc(C)c(O)c1CO)OCC | 8.59 | 4.53
3 | CCOP(=O)(O)Cc1cnc(C)c(O)c1C=O | 3.91 and 8.21 | –
4 | CCOP(=O)(Cc1cnc(C)c(O)c1C=O)OCC | 3.03 and 7 | –

Second part, led by results:

Row | pK | Compound | pKa
5 | 4.07 and 6.76 and 9.2 | Cc1ncc(CP(=O)(O)O)c(C=O)c1O | –
6 | 8.05 | Cc1cnc(C)c(O)c1C=O | 4.15

— ChEMBL document CHEMBL1122218, “Phosphonate analogues of pyridoxal phosphate with shortened side chains” (J Med Chem, 1983)
